# Source: PubChem BioAssay (several laboratories)
# Measles CPE = protection of cells from measles virus | protection (pct of control), % at 4 µM | Measles virus-infected cells, CPE protection, absorbance | actives 1.5% (n = 140,000); in the data active = protection mostly above about 24%, no sharp cut-off; inactive = mostly below about 26%
# RAM inhibit = inhibitors of the yeast RAM network | inhibition, % at 50 µM | actives 1.8% (n = 190,000) | S. cerevisiae dse1pr::URA3 reporter, 5-FOA growth OD615, 2 d; analog-sensitive cbk1-as2 kinase mutant strain;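 active = inhibition above a set limit, 3 SD over mean compound inhibition, cut at about 8.4% in these data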;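 note: 0% = DMSO-only wells with no growth and 100% = 10 µM 1-NA-PP1 full growth; inhibition rescues growth on 5-FOA so higher OD means more RAM inhibition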
# BB579 growth dn = reduces growth of yeast BB579 in restrictive medium. S. cerevisiae BB579 growth, OD615, 48 h. actives 0.51% (n = 140,000). inhibition, % at 10 µM;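 active = inhibition above a set limit, 3 SD over the mean compound inhibition, cut at about 44% in these data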
#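 Test system: Saccharomyces cerevisiae DeaD strain BB579, replicative lifespan model yeast | Buffer or medium: Restrictive CSMM-D medium | Doses: One dose, 10 µM compound with 0.25% DMSO | Incubation: 48 h exposure, 30 °C | Detection: Culture absorbance at 615 nm | Control set: Amphotericin B at 10 µg/mL as positive control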
# hDAT+cocaine = human DAT dopamine uptake with cocaine, either direction. actives 1.3% (n = 110,000). B-score at 10 µM. AID 449768. LLC-PK1 hDAT cells, [14C]-dopamine uptake with cocaine IC80; actives deviate in either direction;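 active = Z score or B-score, a plate-position-corrected score, falls beyond the plate's 99.7% confidence bounds, in either direction; inactive = both scores lie inside the 99.7% bounds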;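 note: scored against the spread of the other compound wells on the same plate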
# Target sequence (Q01959 whole entry, looked up): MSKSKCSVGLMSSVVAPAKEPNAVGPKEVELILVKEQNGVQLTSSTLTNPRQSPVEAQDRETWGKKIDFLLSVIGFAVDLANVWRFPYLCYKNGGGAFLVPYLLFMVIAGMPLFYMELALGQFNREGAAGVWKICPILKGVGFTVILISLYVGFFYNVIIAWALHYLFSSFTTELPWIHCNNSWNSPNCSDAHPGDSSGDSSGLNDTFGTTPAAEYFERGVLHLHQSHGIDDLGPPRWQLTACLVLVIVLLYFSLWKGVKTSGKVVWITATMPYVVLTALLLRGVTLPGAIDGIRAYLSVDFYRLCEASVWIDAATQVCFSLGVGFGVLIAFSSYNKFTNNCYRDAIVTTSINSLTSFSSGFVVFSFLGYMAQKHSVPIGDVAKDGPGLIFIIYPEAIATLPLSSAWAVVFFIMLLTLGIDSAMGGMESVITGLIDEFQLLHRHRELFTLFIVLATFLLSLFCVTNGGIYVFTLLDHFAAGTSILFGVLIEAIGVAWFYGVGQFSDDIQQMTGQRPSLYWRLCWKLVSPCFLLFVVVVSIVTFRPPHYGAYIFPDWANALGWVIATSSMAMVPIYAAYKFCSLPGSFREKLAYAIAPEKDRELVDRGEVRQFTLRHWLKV
# WT yeast gro inh = growth inhibition of WT yeast, mitochondrial fusion screen; mitochondrial fusion phenotypic screen, WT strain; inhibition, % at 10 µM; actives 2.1% (n = 190,000); AID 1362; in the data active = inhibition above about 58%; tested in S. cerevisiae
# Yeast life ext = extends the lifespan of yeast; inhibition of the nicotinamide effect, % at 10 µM; AID 775; actives 0.68% (n = 130,000); S. cerevisiae growth with nicotinamide, OD615; deaD strain in restrictive glucose medium;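 active = inhibition above a set limit, placed 3 SD over the median of all compounds, cut at about 26% in these data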;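 note: 0% = nicotinamide-treated wells and 100% = cells grown without nicotinamide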
#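 Measured by: optical density (absorbance) at 615 nm; System: modified budding yeast, DeaD strain; Medium: restrictive CSMM-D dextrose medium; Timing: 4 h preincubation then 48 h treatment at 30 °C.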
# An asterisk follows results filed as active; nt = no result given. A selection: hits, their analogues and other compounds. The true share with any hit is near 6.1%.
SMILES,Measles CPE,RAM inhibit,BB579 growth dn,hDAT+cocaine,WT yeast gro inh,Yeast life ext
O=C(Nc1nnc(COc2ccccc2)s1)c1ccco1,44.7*,3.5,-40.4,0.072,1.2,-12.2
COc1ccc(-c2noc(CSc3nnc(-c4ccncc4)n3-c3ccc(F)cc3)n2)cc1OC,5.3,0.1,-50.1,1.42,15.9,147.5*
Cc1ccc(CNCC(O)(c2ccccc2)c2ccc(F)cc2)cc1 (stereo unspecified),42.8,-1.3,-26.9,nt,75.1*,2.9
CCOc1ncccc1C(=O)N1CCN(C(c2ccccc2)c2ccccc2)CC1,nt,1.5,nt,nt,26.2,nt
COc1ccc(NC(=O)CN2CCN(CC(=O)Nc3ccc4c(c3)OCO4)CC2)cc1,14.3,1.1,-64.4,0.608,22.5,-4.4
Cc1ccccc1-n1c(C)nnc1SCc1nc2ccccc2s1,3.2,0.9,-69.1,0.317,-0.2,-4.5
CCOC(=O)C(C)(C)N(Cc1ccccc1C)S(=O)(=O)c1ccc(Cl)c([N+](=O)[O-])c1,16.2,9.3*,-57.9,nt,41.5,13.7
O=C(NC1CCCCC1)C(=S)NCc1ccccc1,nt,-0.4,nt,nt,22.5,nt
Cc1ccc(NS(=O)(=O)c2ccc(C)c(NC(=O)COc3ccccc3)c2)c(C)c1,13.2,6.5,1.0,nt,58.3*,-0.1
CCOc1ccccc1N1CCN(C(=O)c2ccc3[nH]c4c(c3c2)CCCC4)CC1,7.3,0.5,-20.1,nt,58.4*,3.7
CCCOC(=O)C1=C(C)NC2=C(C(=O)CCC2)C1c1cccc(OC)c1OC (stereo unspecified),5.2,0.3,-30.6,0.689,10.6,1.9
Cc1nn(Cc2ccc(Cl)cc2)c(C)c1NC(=O)CCCn1nc([N+](=O)[O-])c(Cl)c1C,5.5,0.7,-21.6,nt,16.9,-2.4
CC1(C)CC(=O)C2=C(C1)N(c1ccc(F)cc1)C(=O)C2(O)C(F)(F)F (stereo unspecified),5.9,-1.2,-29.9,nt,83.9*,-13.0
Cc1cc(C)c(C)c(S(=O)(=O)N2CCN(CC(=O)c3c(N)n(Cc4ccccc4)c(=O)n(C)c3=O)CC2)c1C,18.9,1.6,-4.6,nt,16.9,0.2
N#Cc1c(NC(=O)C2CCCO2)sc2c1CCCCCC2 (stereo unspecified),16.4,1.7,-34.8,nt,15.3,-0.8
COc1ccc(C(=O)c2cc(C(C)=O)c(Nc3ccccc3)s2)cc1,4.6,9.1*,-45.2,nt,-7.6,-3.9
CCOC(=O)C1CCCN(C(=O)CS(=O)(=O)Cc2ccccc2)C1 (stereo unspecified),3.6,0.5,-13.8,nt,60.1*,-5.0
O=C(Nc1ccc(Cl)cc1)N1CCC(c2nc(-c3ccccc3Cl)no2)CC1,6.2,1.8,-5.3,-0.673,64.5*,-17.3
O=C(Nc1nc2c(s1)CN(Cc1ccccc1)CC2)C1CCC1,nt,3.8,nt,nt,0.6,nt
Cc1c(Cc2ccccc2)sc(NC(=O)/C=C/c2cccc3ccccc23)c1C(N)=O,3.6,9.8*,-36.5,nt,-5.2,4.7
CN(C)CC/C=C1\c2ccccc2Sc2ccc(Cl)cc21,15.0,0.3,4.8,2.19,86.8*,-6.0
O=C1c2cccc(OCC(=O)N3CCCc4ccccc43)c2CCN1Cc1cccnc1,nt,0.2,nt,nt,-18.4,nt
Cc1c(Cl)cccc1Nc1nc(N)nc(CSc2nc3ccccc3s2)n1,10.8,1.4,-17.3,nt,72.3*,-6.0
Oc1ccc(/C=N/N(Cc2ccccc2)c2ccccc2)c(O)c1O,nt,4.8,nt,nt,8.5,nt
COc1ccc2cc(CN(Cc3cccnc3)Cc3nnnn3Cc3ccccc3)c(=O)[nH]c2c1,3.9,0.8,-56.2,2.18*,-11.9,-9.1
O=C(Nc1ccc(Cl)cc1)N1CCC(c2nc(-c3cccs3)no2)CC1,9.7,1.8,-71.5,-0.703,49.3,37.6
Cc1ccc(O)c(C(=O)c2cc(C#N)c(=O)n(CC3CCCO3)c2)c1 (stereo unspecified),4.8,0.3,-38.2,0.558,18.5,-3.1
O=C(CCNC(=O)Cn1ccc2ccccc2c1=O)NCCc1ccc(Cl)cc1,25.3,0.7,-42.0,nt,4.5,1.2
